Data taken from PMC5299595 (Fitoterapia, 2016).
Entries after “also recorded” stand apart in the source; their conditions may differ. Where a name gives a salt, the structure may show the parent alone. Read-outs that look alike come from different tables or passages of the source.

Legend:
[1] = tested on: rat striatal slices preloaded with [3H]-DA; experiment: Fractional [3H] release from [3H]-DA preloaded superfused rat striatal slices; type: cell-based
In short: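 Rat coronal striatal slices (500 μm, 6–8 mg) equilibrated 30 min at 34°C in oxygenated Krebs' buffer (pH 7.4), then preloaded with 0.1 μM [3H]-DA for 30 min. Superfused at 34°C, 1 ml/min, with buffer containing 10 μM pargyline and 10 μM nomifensine. Two 4-min basal samples taken after 60 min. Test compound (10, 100 or 1000 μM) then perfused per chamber, or 100 μM given after 20 min of 10 μM MEC or vehicle. Compared with vehicle-treated slices by Bonferroni post-hoc test; n = 4–10 rats.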

[2] = tested on: nicAchRs in SH-SY5Y cells; experiment: 45Ca2+ entry in SH-SY5Y cells; type: cell-based, human
α4β2- and α7-nicAchRs [3] = conditions: α7 vs α4β2, based on comparison of Ki's
[4] = PubChem data; cited from earlier work
DAT [5] = molecular target: T1, DAT (Rattus norvegicus, UniProt P23977); type: in vivo
In short: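 High-speed chronoamperometry with Nafion-coated carbon fibre microelectrodes in the dorsal striatum of isoflurane-anaesthetised rats. Clearance of locally applied exogenous DA used to gauge DAT function, and test compound also applied locally in the striatum.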

[6] = DPPH free radical scavenging assay; conditions: read-out: EC50, DPPH free radical scavenging; DPPH 300 μM, 5 minutes
α7-nicAchR [7] = molecular target: α7-nicAchR (Rattus norvegicus, UniProt Q05941); experiment: [3H]-MLA competition binding in rat hippocampal membranes; conditions: read-out: Ki, [3H]-MLA binding (α7-nicAchR)
DAT [8] = molecular target: T1, DAT; experiment: [3H]-GBR12935 competition binding in rat striatal membranes; conditions: read-out: Ki, [3H]-GBR12935 binding
In short: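 Striatal tissue homogenised in 120 mM NaCl/50 mM Tris-HCl (pH 7.4), spun at 25,000 × g for 20 min at 4°C, then washed thrice in the same buffer plus 0.01% FBS. Membranes (1 mg/ml final) preincubated 15 min with test compound (final 1.0 mM – 0.1 nM; DMSO <0.1%). 1 nM [3H]-GBR12935 then added for 1 h at room temperature. GF/B filtration and scintillation counting; non-specific binding defined with 10 μM GBR12909.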

DAT [9] = molecular target: T1, DAT; experiment: DAT-mediated [3H]-DA uptake in rat striatal synaptosomes; type: biochemical; conditions: read-out: IC50, DAT-mediated [3H]-DA uptake
In short: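 Striata from CO2-anaesthetised adult male Sprague-Dawley rats (200–250 g) homogenised in pH 7.4 HEPES uptake buffer (100 μM pargyline, 0.32 M sucrose). Synaptosomes taken as the 16,000 × g pellet after a 1,000 × g spin. Test compound (final 1 mM – 0.1 nM; DMSO ≤1.0%) preincubated 10 min at 37°C. [3H]-DA (15–30 nM final) uptake for 5 min at 37°C, stopped on ice, GF/C filtration, scintillation counting. Non-specific uptake defined with 10 μM GBR-12909.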

nicAchRs = experiment: [3H]-epibatidine competition binding in rat cortical membranes; conditions: read-out: Ki, [3H]-epibatidine binding
cats = conditions: intravenous; cited from earlier work
rabbits = conditions: intravenous; cited from earlier work
mice = conditions: cited from earlier work
α4β2-nicAchR [10] = molecular target: α4β2-nicAchR (Rattus norvegicus, UniProt P09483+P12390); experiment: [3H]-cytisine competition binding in rat cortical membranes; conditions: read-out: Ki, [3H]-cytisine binding (α4β2-nicAchR)
DAT [11] = molecular target: T1, DAT; conditions: cited from earlier work
α4β2- and α7-nicAchRs [12] = conditions: previously reported, ref Littleton et al. (2005) [15], cited from earlier work
α7-nicAchR [13] = conditions: read-out: Ki α7-nicAchR, cited from earlier work
α4β2-nicAchR [14] = conditions: read-out: Ki α4β2-nicAchR, cited from earlier work
[15] = tested on: rat striatal slices preloaded with [3H]-DA; conditions: cited from earlier work

For `CN1CCCC2C(c3ccccc3)C(C3=NCCCC3)C(c3ccccc3)CC21` (stereo not drawn) [Lobinaline, lobinaline], the “Fractional [3H] release vs vehicle” value ([1]; 10 μM) was “not significantly increased”, the “Fractional [3H] release vs vehicle after MEC pretreatment” value ([1]; 100 μM after 10 μM MEC pretreatment for 20 minutes) was “not significantly different; also recorded: no significant difference” and the “Fractional [3H] release, greater than vehicle” value ([1]; 100 μM, 8 minutes after treatment, MEC experiment set) was 160%. The “Maximum fractional [3H] release, greater than vehicle treated” value ([1]; 100 μM, maximum 12 minutes post-treatment, concentration-response studies) was 186%, the “Maximum fractional [3H] release, greater than vehicle treated controls” value ([1]; 100 μM, maximum 16 minutes after treatment, MEC experiment set) was 262% and the “Maximum fractional [3H] release, greater than vehicle treated” value ([1]; 1000 μM, maximum 8 minutes post-treatment) was 494%. The “45Ca2+ entry, increase above basal” value ([2]; 1 mM) was 41.6%, the “45Ca2+ entry, increase above basal” value ([2]; 1 mM concomitantly with NIC 10 μM) was 115.7% and the “Effect of MEC on compound-induced 45Ca2+ entry” value ([2]; 1 mM with MEC 1 μM) was “completely abolished”. For the same compound, the “NicAchR Selectivity (-fold difference)” value (α4β2- and α7-nicAchRs [3]) was 63 -fold, the hydrogen bond acceptors [4] was 2 and the hydrogen bond donors [4] was 0. The molar fractivity [4] was 82.47, the “Time after ejection at which effects on DA clearance are no longer significant” value (DAT [5]; local application in striatum) was 3 to 5 min and the “Direct effect on electrochemical DA signal when locally applied alone” value (DAT [5]; locally applied from a micropipette, n = 10, data not shown) was “no direct effects”. It also gave an EC50 [6] of 18 µM, a Ki (α7-nicAchR [7]) of 67.5 µM and a Ki (DAT [8]) of 2.54 µM. The IC50 (DAT [9]) was 12 µM, the Ki (nicAchRs) was 16.2 µM and the “Effect on blood pressure” value (cats) was “lower blood pressure”. For the same compound, the Effect on respiration (cats) was “unaffected”, the “Effect on blood pressure” value (rabbits) was “lower blood pressure” and the Effect on respiration (rabbits) was “unaffected”. The minimal lethal dose (mice; subcutaneous administration in mice) was 800 mg/kg and the Ki (α4β2-nicAchR [10]) was 1.07 µM.
With `CNC1(C)C2CCC(C2)C1(C)C` (stereo not drawn) [MEC, mecamylamine (MEC) hydrochloride] the “Effect on 45Ca2+ entry” value ([2]; 1 μM alone) was “unaffected; also recorded: did not affect”.
With `O=c1c(O)c(-c2ccc(O)c(O)c2)oc2cc(O)cc(O)c12` [Quercetin] the EC50 [6] was 11.2 µM.
In the case of `CN1CCC[C@H]1c1cccnc1` [Nicotine, (−)-nicotine], the “45Ca2+ entry, increase above basal” value ([2]; 10 μM, LCaq experiments (Fig. 1A)) is reported as 374.4%, the “45Ca2+ entry, increase above basal” value ([2]; 10 μM, lobinaline experiments (Fig. 6A)) is reported as 196.6% and the “NicAchR Selectivity (-fold difference)” value (α4β2- and α7-nicAchRs [3]) is reported as 1508 -fold. The “Activity at the DAT” value (DAT [11]; rat striatal synaptosomes) was “inactive”, the DDR value (α4β2- and α7-nicAchRs [12]) was 13.00 ^6 and the DDR value (α4β2- and α7-nicAchRs [12]; listed as nicotine) was 13.00. For the same compound, the Ki (α7-nicAchR [13]; ref Rueter et al. (2006)) was 1.45 µM and the Ki (α4β2-nicAchR [14]; ref Rueter et al. (2006)) was 0.00096 µM.
For `CN1[C@@H](CC(=O)c2ccccc2)CCC[C@H]1C[C@H](O)c1ccccc1` [Lobeline, (−)-lobeline hydrochloride], the “MEC sensitivity of evoked fractional [3H] release” value [15] is given as “MEC-insensitive”, the “NicAchR Selectivity (-fold difference)” value (α4β2- and α7-nicAchRs [3]) is given as 1565 -fold and the IC50 (DAT [11]; read-out: IC50, DAT inhibition) is given as 28.2 to 80 µM. The DDR value (α4β2- and α7-nicAchRs [12]) was 6.27 ^6, the DDR value (α4β2- and α7-nicAchRs [12]; listed as lobeline) was 6.27 and the EC50 [6] was 229 µM. For the same compound, the Ki (α7-nicAchR [13]; ref Hojahmat et al. (2010)) was 6.26 µM, the minimal lethal dose (mice; mouse, in vivo, sc) was 300 mg/kg and the Ki (α4β2-nicAchR [14]; ref Hojahmat et al. (2010)) was 0.004 µM.
For `c1cncc([C@@H]2CCCCN2)c1` [anabasine], the DDR value (α4β2- and α7-nicAchRs [12]) is given as 4.16, the Ki (α7-nicAchR [13]) is given as 0.058 µM and the Ki (α4β2-nicAchR [14]) is given as 0.065 µM.
